Data taken from ChEMBL document CHEMBL2396525, “Synthesis and anti-HCMV activity of 1-[ω-(phenoxy)alkyl]uracil derivatives and analogues thereof” (Bioorg Med Chem, 2013).
The source made the active and inactive calls. The calls are words filed in the database; no cut-off is given here.

Legend:
[1] = system: Human immunodeficiency virus 2; test: Antiviral activity against HIV2 ROD infected in human CEM cells assessed as inhibition of virus-induced giant cell formation after 4 to 5 days; assay type: functional, organism-based; settings: ISOLATE ROD, CCRF-CEM
In short: (§1)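 CEM cells at about 3 × 10^5 cells/mL were infected with 100 CCID50 of HIV per mL, with compound dilutions present. They were incubated 4–5 days at 37 °C in humidified CO2, and syncytia were scored microscopically. EC50 is the concentration that inhibits giant cell formation by 50%.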

[2] = system: Human immunodeficiency virus 1; test: Antiviral activity against HIV1 3B infected in human CEM cells assessed as inhibition of virus-induced giant cell formation after 4 to 5 days; assay type: functional, organism-based; settings: CCRF-CEM; in short: as §1
[3] = system: Feline coronavirus; test: Antiviral activity against Feline coronavirus; assay type: functional, organism-based
[4] = system: Sindbis virus; test: Antiviral activity against Sindbis virus; assay type: functional, organism-based
In short: (§2)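 Confluent HEL, Vero, HeLa or MDCK cell cultures were inoculated with 100 CCID50 of virus alongside varying compound concentrations. Cytopathicity was scored when it reached completion in untreated virus controls. EC50 is the concentration that reduces virus-induced cytopathogenicity by 50%.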

[5] = system: Punta Toro virus; test: Antiviral activity against Punta Toro virus; assay type: functional, organism-based; in short: as §2
[6] = system: Influenza B virus; test: Antiviral activity against Influenza B virus; assay type: functional, organism-based
In short: (§3)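 The assay was a cell-based cytopathicity inhibition test on confluent monolayers with serial compound dilutions. EC50 was the concentration that reduced virus-induced cytopathicity by 50%.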

[7] = system: Mammalian orthoreovirus 1; test: Antiviral activity against Reovirus-1; assay type: functional, organism-based; in short: as §2
[8] = system: Influenza A virus; test: Antiviral activity against Influenza virus A virus H3N2; assay type: functional, organism-based; in short: as §3
[9] = system: Human respirovirus 3; test: Antiviral activity against Parainfluenza virus 3; assay type: functional, organism-based; in short: as §2
[10] = system: Influenza A virus; test: Antiviral activity against Influenza virus A virus H1N1; assay type: functional, organism-based; in short: as §3
[11] = system: Coxsackievirus B4; test: Antiviral activity against Coxsackie B4 virus; assay type: functional, organism-based; in short: as §2
[12] = system: Vesicular stomatitis virus; test: Antiviral activity against Vesicular stomatitis virus; assay type: functional, organism-based
[13] = system: Respiratory syncytial virus; test: Antiviral activity against Respiratory syncytial virus Long; assay type: functional, organism-based; in short: as §2
[14] = system: Vaccinia virus; test: Antiviral activity against Vaccinia virus Lederle; assay type: functional, organism-based; settings: Orthopoxvirus vaccinia
[15] = system: Human alphaherpesvirus 3; test: Antiviral activity against Varicella-zoster virus YS; assay type: functional, organism-based
In short: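 VZV was assayed by plaque formation. Confluent cell cultures received 10 or 100 PFU with varying compound concentrations, and plaques were recorded once complete in untreated infected controls. EC50 is the concentration that reduces plaque formation by 50%.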

[16] = system: Human alphaherpesvirus 3; test: Antiviral activity against Varicella-zoster virus OKA; assay type: functional; settings: strain Oka vaccine
In short: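 Confluent cell monolayers were infected with 10 or 100 PFU of VZV in the presence of serial compound dilutions. Plaque formation was recorded once untreated infected controls reached completion. EC50 was the concentration that reduced plaque formation by 50%.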

[17] = system: Human alphaherpesvirus 2; test: Antiviral activity against Herpes simplex virus type 2 Lyons; assay type: functional, organism-based; in short: as §2
[18] = system: Human alphaherpesvirus 2; test: Antiviral activity against Herpes simplex virus type 2 G; assay type: functional, organism-based; settings: strain G; in short: as §2
[19] = system: Human alphaherpesvirus 1; test: Antiviral activity against thymidine kinase deficient acyclovir-resistant Herpes simplex virus type 1 KOS; assay type: functional, organism-based
[20] = system: Human alphaherpesvirus 1; test: Antiviral activity against Herpes simplex virus type 1 KOS; assay type: functional, organism-based; in short: as §2
[21] = system: Human betaherpesvirus 5; test: Antiviral actiivty against Human herpesvirus 5 Davis infected in HEL assessed as reduction of virus-induced plaque formation; assay type: functional, organism-based; settings: Human betaherpesvirus 5, Davis
In short: (§4)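 HCMV strains AD-169 and Davis were tested on confluent human embryonic lung fibroblast monolayers infected with 100 PFU in the presence of serial compound concentrations. Plaques were counted once formation was complete in untreated infected controls. EC50 is the concentration that cuts plaque formation by 50%.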

[22] = system: Human betaherpesvirus 5; test: Antiviral actiivty against Human herpesvirus 5 AD169 infected in HEL assessed as reduction of virus-induced plaque formation; assay type: functional, organism-based; settings: Human betaherpesvirus 5, AD169; in short: as §4
[23] = Cytotoxicity against HEL assessed as minimum cytotoxic concentration required to cause microscopically detectable alteration in cell morphology; assay type: cell-based; settings: human, HEL cells
[24] = system: HEL; test: Cytotoxicity against HEL; assay type: cell-based; settings: human

Row | Compound | Activity [1] | Activity [2] | Activity [3] | Activity [4] | Activity [5] | Activity [6] | Activity [7] | Activity [8] | Activity [9] | Activity [10] | Activity [11] | Activity [12] | Activity [13] | Activity [14] | Activity [15] | Activity [16] | Activity [17] | EC50 [21] [µM] | EC50 [22] [µM] | MCC [23] [µM] | further results
1 | O=c1ccn(CCCCCOc2ccc(Cl)cc2)c(=O)[nH]1 | inactive | inactive | inactive | inactive | inactive | inactive | inactive | inactive | inactive | inactive | inactive | inactive | inactive | inactive | inactive | inactive | inactive | > 100 | > 100 | > 100 | Activity [18]: inactive; Activity [19]: inactive; Activity [20]: inactive
2 | O=c1ccn(CCCCOc2ccc(Br)cc2)c(=O)[nH]1 | inactive | inactive | inactive | inactive | inactive | inactive | inactive | inactive | inactive | inactive | inactive | inactive | inactive | inactive | inactive | inactive | inactive | > 20 | > 20 | 100 | Activity [18]: inactive; Activity [19]: inactive; Activity [20]: inactive
3 | O=c1ccn(CCCCCOc2ccccc2)c(=O)[nH]1 | inactive | inactive | inactive | inactive | inactive | inactive | inactive | inactive | inactive | inactive | inactive | inactive | inactive | inactive | inactive | inactive | inactive | > 100 | > 100 | > 100 | Activity [18]: inactive; Activity [19]: inactive; Activity [20]: inactive; CC50 [24]: > 100 µM
4 | O=c1ccn(CCCCCCOc2ccc(Br)cc2)c(=O)[nH]1 | inactive | inactive | inactive | inactive | inactive | inactive | inactive | inactive | inactive | inactive | inactive | inactive | inactive | inactive | inactive | inactive | inactive | > 4 | > 4 | 20 | Activity [18]: inactive; Activity [19]: inactive; Activity [20]: inactive
5 | Nc1nc(O)c2ncn(COC(CO)CO)c2n1 [GANCICLOVIR] |  |  |  |  |  |  |  |  |  |  |  |  |  |  |  |  |  | 8.3 |  | 394 | CC50 [24]: 200 µM
6 | Nc1ccn(C[C@@H](CO)OCP(=O)(O)O)c(=O)n1 [CIDOFOVIR] |  |  |  |  |  |  |  |  |  |  |  |  |  |  |  |  |  | 1.1 | 1.3 | 317 | CC50 [24]: 161 µM
